The values below come from ChEMBL document CHEMBL1154352, “Toll-like receptor 7 selective synthetic oligoribonucleotide agonists: synthesis and structure-activity relationship studies” (J Med Chem, 2009).

The structures appear in SMILES notation. Activity calls are given as the source filed them. No cut-off for these calls is given here.

A short description of data set [1]: Metabolic stability in human serum assessed as full length product remaining after 10 mins by HPLC. It counts as ADME, cell-free. To be noted: read-out: Stability. In a few lines: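 About 0.5 A260 units compound in 1% human serum in PBS, 37 °C; aliquot taken at 10 min, analysed by anion-exchange HPLC for percent intact full-length product.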
The target of data set [2] is T1, Toll-like receptor 8 (Homo sapiens) (UniProt Q9NR97).
T1 sequence (whole entry): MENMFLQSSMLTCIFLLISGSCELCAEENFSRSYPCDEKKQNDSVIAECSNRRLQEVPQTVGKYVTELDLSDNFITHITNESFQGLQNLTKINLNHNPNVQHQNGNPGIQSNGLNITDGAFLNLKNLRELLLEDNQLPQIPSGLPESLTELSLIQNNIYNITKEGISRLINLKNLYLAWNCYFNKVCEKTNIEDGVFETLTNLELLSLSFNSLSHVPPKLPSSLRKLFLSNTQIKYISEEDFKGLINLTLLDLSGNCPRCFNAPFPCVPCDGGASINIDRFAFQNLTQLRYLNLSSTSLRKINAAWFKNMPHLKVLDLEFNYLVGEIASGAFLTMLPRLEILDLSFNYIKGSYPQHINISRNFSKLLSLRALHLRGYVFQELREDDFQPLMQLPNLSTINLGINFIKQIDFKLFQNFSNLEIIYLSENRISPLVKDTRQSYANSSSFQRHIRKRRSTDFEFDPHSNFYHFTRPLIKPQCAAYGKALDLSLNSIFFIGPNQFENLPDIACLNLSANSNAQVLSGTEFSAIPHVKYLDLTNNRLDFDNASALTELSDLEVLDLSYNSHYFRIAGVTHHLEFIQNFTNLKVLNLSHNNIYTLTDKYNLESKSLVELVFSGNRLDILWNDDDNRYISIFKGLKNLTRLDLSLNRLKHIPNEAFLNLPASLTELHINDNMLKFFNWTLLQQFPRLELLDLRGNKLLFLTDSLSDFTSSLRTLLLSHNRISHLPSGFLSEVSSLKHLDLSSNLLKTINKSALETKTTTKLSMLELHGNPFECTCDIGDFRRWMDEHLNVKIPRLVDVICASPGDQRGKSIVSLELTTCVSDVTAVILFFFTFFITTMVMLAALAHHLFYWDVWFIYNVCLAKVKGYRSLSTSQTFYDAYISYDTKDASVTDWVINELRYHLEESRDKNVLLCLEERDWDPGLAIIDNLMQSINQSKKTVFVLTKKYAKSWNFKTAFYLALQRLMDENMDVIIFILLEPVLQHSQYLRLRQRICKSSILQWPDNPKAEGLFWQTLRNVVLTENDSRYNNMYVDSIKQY
As to the kind of experiment: Activation of human TLR8 expressed in HEK293XL assessed as fold induction of NF-kappaB activity at 50 ug/ml after 18 hrs by reporter gene assay relative to control. In a few lines: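 HEK293 cells stably expressing human TLR7 or TLR8, transiently transfected with SEAP reporter plasmid; medium replaced, SIMRA compounds added, 18 h incubation. Supernatant SEAP measured by QuantiBlue; expressed as fold increase in NF-κB activity over PBS control. Tabulated data at 50 μg/mL, representative of three independent experiments.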
Background: In a reporter assay the amount or activity of a reporter protein is the signal.

Data set [3] is filed under the species Homo sapiens. As to the kind of experiment: Ratio of human TLR7 activity to human TLR8 activity. In a few lines:
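TLR7/TLR8 ratio computed from fold NF-κB (SEAP reporter) activation in HEK293 cells stably expressing human TLR7 versus TLR8, compounds at 50 μg/mL, 18 h exposure; representative of three independent experiments.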

For data set [4], the target named is Toll-like receptor 3 (Homo sapiens) (UniProt O15455). Description: Activation of human TLR3 expressed in HEK293 assessed as induction of NF-kappaB activity reporter gene assay. It counts as cell-based.
The species entered for data set [5] is Homo sapiens. As to the kind of experiment: Immunostimulatory activity in human pDC assessed as induction of IFNalpha at 100 ug/ml after 24 hrs. The class given is functional. In a few lines:
(§1)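 Human pDCs plated at 1 × 10^6 cells/mL; compounds in PBS added, 37 °C for 24 h; supernatant cytokines/chemokines by human Luminex multiplex kit.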

The test system of data set [6] is PBMC. Description: Immunomodulatory activity in human PBMC assessed as induction of IL12 at 50 ug/ml after 24 hrs. It counts as functional, cell-based. In a few lines: (§2)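 Human PBMCs plated at 5 × 10^6 cells/mL; compounds dissolved in PBS added at various concentrations, 37 °C for 24 h. Supernatant cytokines/chemokines quantified with human Luminex multiplex kit.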

Data set [7] relates to PBMC. As to the kind of experiment: Immunomodulatory activity in human PBMC assessed as induction of TNFalpha at 50 ug/ml after 24 hrs. It counts as functional, cell-based. In short, it runs like this: as §2
Data set [8] deals with PBMC. Description: Immunomodulatory activity in human PBMC assessed as induction of IFNalpha at 50 ug/ml after 24 hrs. The class given is functional, cell-based. In short, it runs like this: as §2
Data set [9] relates to PBMC. As to the kind of experiment: Immunomodulatory activity in human PBMC assessed as induction of MIP1alpha at 50 ug/ml after 24 hrs. It counts as functional, cell-based. In a few lines: as §2
Data set [10] has as its system PBMC. As to the kind of experiment: Immunomodulatory activity in human PBMC assessed as induction of MIP1beta at 50 ug/ml after 24 hrs. The class given is functional, cell-based. In a few lines:
as §2

Data set [11] deals with PBMC. Description: Immunomodulatory activity in human PBMC assessed as induction of IP10 at 50 ug/ml after 24 hrs. It counts as functional, cell-based. In a few lines:
as §2

In data set [12] the test system is PBMC. Description: Immunomodulatory activity in human PBMC assessed as induction of MCP1 at 50 ug/ml after 24 hrs. It counts as functional, cell-based. In short, it runs like this: as §2
In data set [13] the test system is PBMC. Description: Immunomodulatory activity in human PBMC assessed as induction of IL6 at 50 ug/ml after 24 hrs. The class given is functional, cell-based. In a few lines: as §2
Data set [14] relates to PBMC. Description: Immunomodulatory activity in human PBMC assessed as induction of IL1-beta at 50 ug/ml after 24 hrs. The class given is functional, cell-based. In a few lines: as §2
The species named for data set [15] is Homo sapiens. As to the kind of experiment: Immunostimulatory activity in human pDC assessed as induction of IL6 at 100 ug/ml after 24 hrs. It counts as functional. In a few lines: as §1
For data set [16], the species on record is Homo sapiens. Description: Immunostimulatory activity in human mDC assessed as induction of IFNalpha at 100 ug/ml after 24 hrs. The class given is functional. In short, it runs like this:
(§3)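 Human mDCs isolated from PBMCs by CD19+ B-cell depletion then BDCA1 positive selection; plated at 1 × 10^6 cells/mL, compounds in PBS, 37 °C for 24 h; supernatant cytokines by human Luminex multiplex. Representative of four independent experiments.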

The species named for data set [17] is Homo sapiens. Description: Immunostimulatory activity in human mDC assessed as induction of IP10 at 100 ug/ml after 24 hrs. The class given is functional. In short, it runs like this:
as §3

The species entered for data set [18] is Homo sapiens. Description: Immunostimulatory activity in human mDC assessed as induction of IL12 at 100 ug/ml after 24 hrs. The class given is functional. In a few lines:
as §3

For data set [19], the species on record is Homo sapiens. As to the kind of experiment: Immunostimulatory activity in human mDC assessed as induction of IL6 at 100 ug/ml after 24 hrs. The class given is functional. In short, it runs like this: as §3
The species entered for data set [20] is Homo sapiens. As to the kind of experiment: Immunostimulatory activity in human mDC assessed as induction of TNFalpha at 100 ug/ml after 24 hrs. It counts as functional. In a few lines:
as §3

A further data set relates to Mus musculus. Description: Immunomodulatory activity in C57BL/6 mouse assessed as induction of IL12 release at 25 mg/kg, sc after 2 hrs by ELISA. It counts as functional, organism-based. The arrangement: dose 25 mg/kg. In short, it runs like this: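 Female C57BL/6 wild-type mice, 5–8 weeks old, n=3; compounds given subcutaneously at 10 or 25 mg/kg. Retro-orbital blood at 2 h; serum cytokines by mouse Luminex multiplex or IL-12 ELISA.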
In general terms: In an ELISA, binding on a coated surface is turned into a signal by an enzyme label.

The test system of data set [21] is PBMC. Description: Immunomodulatory activity in human PBMC assessed as induction of IFN-alpha at 100 ug/ml after 24 hrs.

Sequence of Toll-like receptor 3 (Homo sapiens) (O15455 whole entry): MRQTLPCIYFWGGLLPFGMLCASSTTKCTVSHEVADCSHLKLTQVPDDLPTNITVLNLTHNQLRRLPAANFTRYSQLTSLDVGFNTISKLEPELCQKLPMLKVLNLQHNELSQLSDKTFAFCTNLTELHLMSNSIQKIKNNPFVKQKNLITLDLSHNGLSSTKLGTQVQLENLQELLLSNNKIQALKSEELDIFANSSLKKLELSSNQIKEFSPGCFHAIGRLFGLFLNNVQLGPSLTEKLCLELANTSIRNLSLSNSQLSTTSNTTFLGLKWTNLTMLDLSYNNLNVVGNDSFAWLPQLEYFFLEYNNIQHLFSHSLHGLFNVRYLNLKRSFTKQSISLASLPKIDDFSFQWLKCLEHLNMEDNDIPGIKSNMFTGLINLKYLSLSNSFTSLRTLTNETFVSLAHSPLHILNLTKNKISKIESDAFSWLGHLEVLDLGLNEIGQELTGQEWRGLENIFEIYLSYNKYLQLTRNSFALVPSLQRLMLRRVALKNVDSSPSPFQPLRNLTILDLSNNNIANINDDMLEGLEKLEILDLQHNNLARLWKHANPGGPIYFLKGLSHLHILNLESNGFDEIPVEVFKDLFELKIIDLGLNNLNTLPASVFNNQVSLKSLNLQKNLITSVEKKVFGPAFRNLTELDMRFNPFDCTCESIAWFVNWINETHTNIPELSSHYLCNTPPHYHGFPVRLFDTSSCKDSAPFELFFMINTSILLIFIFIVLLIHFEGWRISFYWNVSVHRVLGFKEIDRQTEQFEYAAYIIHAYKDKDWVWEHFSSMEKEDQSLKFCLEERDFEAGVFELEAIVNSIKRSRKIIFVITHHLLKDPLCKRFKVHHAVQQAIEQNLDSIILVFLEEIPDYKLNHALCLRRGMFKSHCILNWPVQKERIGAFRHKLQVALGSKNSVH

On to `Nc1ccn([C@@H]2O[C@H](COP(=O)(S)O[C@H]3[C@@H](O)[C@H](n4cnc5c(N)ncnc54)O[C@@H]3COP(=O)(S)O[C@H]3[C@@H](O)[C@H](n4ccc5c(=O)[nH]c(N)nc54)O[C@@H]3COP(=O)(S)O[C@H]3[C@@H](O)[C@H](n4ccc(=O)[nH]c4=O)O[C@@H]3COP(=O)(S)O[C@H]3[C@@H](O)[C@H](n4ccc(=O)[nH]c4=O)O[C@@H]3COP(=O)(S)O[C@H]3[C@@H](O)[C@H](n4cnc5c(N)ncnc54)O[C@@H]3COP(=O)(S)O[C@H]3[C@@H](O)[C@H](n4cnc5c(N)ncnc54)O[C@@H]3CO)[C@@H](OP(=O)(S)OC[C@H]3O[C@@H](n4ccc5c(=O)[nH]c(N)nc54)[C@H](O)[C@@H]3OP(=O)(S)OC[C@H]3O[C@@H](n4ccc(N)nc4=O)[C@H](O)[C@@H]3OP(=O)(S)OC[C@H]3O[C@@H](n4ccc(=O)[nH]c4=O)[C@H](O)[C@@H]3OP(=O)(S)OC[C@H]3O[C@@H](n4ccc(=O)[nH]c4=O)[C@H](O)[C@@H]3OP(=O)(S)OCC(O)COP(=O)(S)O[C@H]3[C@@H](O)[C@H](n4ccc(=O)[nH]c4=O)O[C@@H]3COP(=O)(S)O[C@H]3[C@@H](O)[C@H](n4ccc(=O)[nH]c4=O)O[C@@H]3COP(=O)(S)O[C@H]3[C@@H](O)[C@H](n4ccc(N)nc4=O)O[C@@H]3COP(=O)(S)O[C@H]3[C@@H](O)[C@H](n4ccc5c(=O)[nH]c(N)nc54)O[C@@H]3COP(=O)(S)O[C@H]3[C@@H](O)[C@H](n4ccc(N)nc4=O)O[C@@H]3COP(=O)(S)O[C@H]3[C@@H](O)[C@H](n4cnc5c(N)ncnc54)O[C@@H]3COP(=O)(S)O[C@H]3[C@@H](O)[C@H](n4ccc5c(=O)[nH]c(N)nc54)O[C@@H]3COP(=O)(S)O[C@H]3[C@@H](O)[C@H](n4ccc(=O)[nH]c4=O)O[C@@H]3COP(=O)(S)O[C@H]3[C@@H](O)[C@H](n4ccc(=O)[nH]c4=O)O[C@@H]3COP(=O)(S)O[C@H]3[C@@H](O)[C@H](n4cnc5c(N)ncnc54)O[C@@H]3COP(=O)(S)O[C@H]3[C@@H](O)[C@H](n4cnc5c(N)ncnc54)O[C@@H]3CO)[C@H]2O)c(=O)n1` (some centres not stated), for which the remaining at 10 min in data set [1] was 80%. Further, the fold change (FC) in data set [2] came out at 0.3. Also, in the data set listed under Homo sapiens [3], the Ratio was 69.7. For the same compound, in data set [4], the result was inactive. Also, the outcome in the data set filed under Homo sapiens [5], in the data set listed under Homo sapiens [15], in the data set filed under Homo sapiens [16], in the data set listed under Homo sapiens [17], in the data set filed under Homo sapiens [18] and in the data set filed under Homo sapiens [19] was Active. Besides, the outcome in the data set filed under Homo sapiens [20] and with Mus musculus was Active. Moreover, the Activity in the data set with PBMC [6] worked out at 320 pg/mL; in the data set with PBMC [7] it was 104 pg/mL; in the data set with PBMC [8], 149 pg/mL; in the data set with PBMC [9], 2230 pg/mL; with PBMC [10], 5500 pg/mL; in the data set with PBMC [11], 453 pg/mL. For the same compound, the Activity in the data set on PBMC [12] turned out to be 49600 pg/mL; with PBMC [13], 1750 pg/mL; in the data set on PBMC [14], 117 pg/mL. The IFN-alpha in the data set on PBMC [21] was determined as 193 pg/mL.
